HNF4A DNA FP = change in binding of human HNF4 alpha to DNA; HNF4a-FITC DNA binding, fluorescence polarization, 1 h; activity change, % at 10 µM; AID 1224865; 0.3% of 360,000 active; P41235; in the data active = activity change above about 30%, passing the limit was not always enough
Target sequence (P41235 whole entry, looked up): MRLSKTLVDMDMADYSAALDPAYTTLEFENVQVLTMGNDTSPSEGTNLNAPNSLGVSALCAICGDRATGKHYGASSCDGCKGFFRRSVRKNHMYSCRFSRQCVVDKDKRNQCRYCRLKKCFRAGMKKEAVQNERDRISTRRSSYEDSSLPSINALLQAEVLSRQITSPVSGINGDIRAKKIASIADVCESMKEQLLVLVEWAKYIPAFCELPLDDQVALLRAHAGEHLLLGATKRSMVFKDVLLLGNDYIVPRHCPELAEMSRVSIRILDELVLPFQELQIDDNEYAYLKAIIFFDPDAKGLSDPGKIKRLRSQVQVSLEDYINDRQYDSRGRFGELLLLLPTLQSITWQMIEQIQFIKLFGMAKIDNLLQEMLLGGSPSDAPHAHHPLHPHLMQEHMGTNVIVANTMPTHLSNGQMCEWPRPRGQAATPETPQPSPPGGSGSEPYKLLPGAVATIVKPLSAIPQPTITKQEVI
Myeloid diff MLP = promotes myeloid progenitor differentiation; calls only at 10 µM; ER-HoxA9 myeloid progenitors, lysozyme-GFP differentiation, flow cytometry; 1% of 360,000 active;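 active = normalized GFP-positive differentiation at or above the plate's own cutoff, the solvent-only control mean plus 3 SD; inconclusive = no clear call, values can overlap the other calls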;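 also: cells exposed to compound for four days before flow analysis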
DSG3 Ab inh = inhibitors of pemphigus antibody binding to human desmoglein-3. P32926. DSG3-coupled beads, scFv-anti-DSG3-GFP binding, flow cytometry; hits give low values. binding (percent of control), % at 10 µM. 0.48% of 310,000 active. AID 588358;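 active = binding more than 3 SD below its plate's average and above zero; inconclusive = below that plate limit but binding exactly zero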;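 also: hits lower antibody fragment binding to DSG3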
SENP1 inh = blocks the human SENP1 SUMO protease catalytic domain; Q9P0U3; recombinant SENP1 catalytic domain, CyPet-SUMO1-YPet FRET cleavage; inhibition, % at 10 µM; 0.21% of 360,000 active; AID 624204;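 active = inhibition at least 30% at 10 µM, raw YFP signal under a set limit, fluorescence ratio 0.5 to 1.5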;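 also: 0% = enzyme with DMSO and 100% = no enzyme wells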
Target sequence (Q9P0U3 419-644 limits assumed): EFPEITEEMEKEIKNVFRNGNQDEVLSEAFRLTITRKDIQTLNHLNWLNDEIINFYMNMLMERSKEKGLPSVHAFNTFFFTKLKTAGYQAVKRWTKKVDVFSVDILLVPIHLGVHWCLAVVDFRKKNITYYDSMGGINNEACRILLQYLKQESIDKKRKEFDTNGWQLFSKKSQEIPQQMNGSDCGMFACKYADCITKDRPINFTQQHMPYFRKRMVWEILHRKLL
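Material: hSENP1 catalytic domain, recombinant; medium: Tris pH 8 with BME, BSA, NP40 and catalase; compound: single concentration of 10 µM compound, 0.5% DMSO final; technique: FRET read of cyan and yellow fluorescence; timing: 50 min enzyme reaction, room temperature, light-protected; reagent: SFCypet-SUMO1-SFYpet substrate at 25 nM; control set: no-enzyme low, enzyme-DMSO high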
Exocytosis inh = lytic granule exocytosis inhibition; TALL-104 LAMP-1 surface exposure, flow cytometry; cells stimulated with thapsigargin and PMA; inhibition, % at 10 µM; 0.66% of 360,000 active;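 active = inhibition above about 55%, limit read from the data; inconclusive = no clear call, values can overlap the other calls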
Cardio protect = modulators protecting cardiomyocytes from myocardial damage. H9c2 cardiomyocytes, H2O2 injury protection, ATPLite, 2 h. protection from H2O2 cell death, % at 20 µM. 0.63% of 360,000 active. AID 588492;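 active = compounds giving at least 50% protection of heart cells from peroxide-induced death in the single-dose screen, raw or plate-pattern-corrected value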;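 also: 0% = DMSO wells with peroxide and 100% = DMSO wells without peroxide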
Starred values were filed as active, the others as inactive; i = inactive; ? = inconclusive; · = no result given; + = active, no number. Hits are enriched below; roughly 3% of the tested compounds scored in any of these assays.

SMILES | HNF4A DNA FP | Myeloid diff MLP | DSG3 Ab inh | SENP1 inh | Exocytosis inh | Cardio protect
Cc1ccc(N2CC(C(=O)Nc3cccnc3)CC2=O)cc1C (centres undefined) | 2.1 | i | 114.3 | -0.7 | -7.5 | 3.1
COc1cccc(-c2cnc3c(NC=O)cc(-c4cccc(NC(C)=O)c4)cn23)c1 | 5.5 | i | · | -13.9 | 2.9 | 64.4*
CCC(c1nnc(SCC(=O)NC2CCCCC2)n1Cc1ccccc1)N(C)C (centres undefined) | -1.0 | i | 94.5 | 0.4 | 0.9 | -2.9
Cc1ccc(S(=O)(=O)NC[C@H]2O[C@@H](n3ccc(N)nc3=O)[C@H](O)[C@@H]2O)s1 | 1.1 | i | 95.7 | 4.2 | -2.8 | -3.4
Nc1c(N(CCC2=CCCCC2)C(=O)c2ccc([N+](=O)[O-])o2)c(=O)[nH]c(=O)n1Cc1ccccc1 | 7.7 | + | 102.8 | -40.8 | -2.6 | 8.2
CCc1ccc(C(=O)Nc2ccc(S(=O)(=O)Nc3nc(C)cc(C)n3)cc2)o1 | 3.9 | i | 35.5* | 1.7 | ? | 1.0
CC(C)(C)c1ccc(C2=NC(=O)C(CC(=O)O)S2)cc1 (centres undefined) | 2.1 | + | 110.3 | -12.2 | -3.7 | -4.4
CCOC(=O)C1=C(C)N=c2s/c(=C\c3ccc(OCC(=O)O)c(OC)c3)c(=O)n2C1c1ccc(OC)cc1 (centres undefined) | 1.2 | i | 104.8 | -25.1 | -4.0 | -0.6
Cc1[nH]n2c(=O)cc(C(C)(C)C)nc2c1-c1ccccc1 | 0.6 | i | 103.1 | 0.6 | -1.0 | 52.9*
Cc1ccc(NC(=O)NC2=N/C(=C(/C#N)C(=O)N3CCCC3)c3ccccc32)cc1 | 0.2 | i | 103.5 | -2.5 | 0.3 | 70.0*
CN(C)c1ccc(/C=C/c2cc[n+](C)cc2)cc1 | 67.9* | · | 231.1 | 93.2 | -4.8 | -23.7
COc1ccc(-c2cc(=O)c3c(O)cc(O)cc3o2)cc1 | -4.6 | i | · | 1.8 | 0.8 | -10.7
CCc1ccccc1NC(=O)c1cc(=O)c2ccccc2o1 | -4.6 | i | 89.1 | 1.9 | 2.1 | 15.8
COC1=CC2(O)CCCC2=CC1=O (centres undefined) | -0.6 | + | 99.8 | 1.7 | -3.9 | 9.2
CCOC(=O)c1c(NC(C)=O)sc2c1CCC(C=O)=C2Sc1ccccc1 | -20.5 | ? | 99.4 | -25.0 | 94.7* | 0.1
Cc1ccc(S(=O)(=O)N(Cc2cc3cc4c(cc3[nH]c2=O)OCCO4)CC2CCCO2)cc1 (centres undefined) | -1.6 | i | 82.5* | 1.0 | -0.6 | 6.9
COc1cc(NC(=O)c2ccc([N+](=O)[O-])o2)ccc1NC(=O)c1cccs1 | -5.8 | + | · | 2.4 | 6.2 | -26.8
CCN(CC)C(=O)c1ccc(N)cc1 | -5.8 | i | · | 1.5 | 4.4 | 2.1
COc1cccc(OCc2cc(C(=O)N(C)C3CC(C)(C)NC(C)(C)C3)no2)c1 | 0.9 | i | 97.2 | -3.4 | -1.5 | 2.2
Cc1ccccc1OCc1n(CC(=O)OC2CC(C)CCC2C(C)C)c2ccccc2[n+]1C (centres undefined) | 1.8 | i | 104.0 | -1.8 | 90.4* | -19.7
CSc1c(C#N)sc(=S)n1-c1ccc(C)cc1 | -1.9 | i | 97.7 | -1.5 | -0.8 | -7.6
Cc1cc(=O)n2[nH]cc(-c3ccccc3)c2n1 | 0.8 | i | 85.0 | 3.9 | 0.4 | -2.1
Cn1c(=O)c2ccccc2n2c(CCl)nnc12 | 5.9 | ? | 26.6* | 0.5 | -6.7 | -2.4
O=C(Cc1n[nH]c(=O)c2ccccc12)NCc1ccccc1 | -1.3 | i | 103.5 | 1.9 | 1.1 | 42.4
CCCn1c(NC(=O)c2ccc(F)cc2)nc2ccccc21 | -2.5 | i | 114.8 | 2.8 | -7.5 | 20.7
SMILES | HNF4A DNA FP | Myeloid diff MLP | DSG3 Ab inh | SENP1 inh | Exocytosis inh | Cardio protect
Cc1ccc2[nH]c(O)c(N=NC(N)=S)c2c1 | 1.3 | i | 92.6 | -3.1 | 2.6 | -9.1
CCN(c1ccc(N=Cc2c(O)n(Cc3ccc(OC)cc3)c(=O)c3ccccc23)cc1)C(C)C | -47.0 | + | 304.4 | -36.7 | -1.5 | -6.0
CCOC(=O)c1cnc(SCc2nc(N)nc(Nc3ccc(F)cc3)n2)nc1N | 0.0 | i | 96.0 | 0.3 | -4.0 | 7.3
CCOC(=O)C1(CCOc2ccccc2)CCN(CC=C(C)C)CC1 | 0.1 | + | 102.8 | -1.5 | -1.6 | -2.6
C[C@@H]1ON(C)[C@H]2C[C@H]3c4[nH]c5ccccc5c4CCN3C(=O)[C@@H]12 | -3.0 | i | 100.6 | -87.0 | -4.5 | 1.8
Cc1c(N=C2C=CC(=O)c3ccccc32)c(=O)n(-c2ccccc2)n1C | 0.0 | i | 100.9 | -0.2 | 95.2* | -26.1
CC(OC(=O)C1CC1)C(=O)Nc1ccc([N+](=O)[O-])cc1Cl (centres undefined) | -3.7 | + | 118.5 | 0.2 | -0.2 | -0.8
Nc1c(C(=O)C2CC2)sc2nc(-c3ccccc3)cc(C(F)(F)F)c12 | -93.1 | + | 256.3 | -23.6 | 0.3 | -4.7
COc1cccc(/C=N/NC(=O)c2[nH]nc3c2CCc2ccccc2-3)c1 | 2.7 | ? | 104.7 | 2.7 | 81.2* | 18.8
CCOc1ccc2nc(NC(=O)c3ccc(OCC4CCCO4)cc3)sc2c1 (centres undefined) | -0.1 | + | 103.3 | -7.6 | 2.8 | -5.1
O=C(COC(=O)Cc1n[nH]c(=O)c2ccccc12)NNC(=O)c1ccc(Cl)cc1 | 3.4 | i | · | 1.9 | -4.3 | 65.8*
COc1ccc(-c2nn(-c3ccccc3)cc2CO)cc1 | -3.2 | i | 103.1 | 1.5 | -0.6 | -0.8
COc1cc(OC)c(CN2CCC(Cc3ccccc3)CC2)cc1Br | -2.7 | i | 89.7 | 2.5 | 0.1 | 1.4
CCSCCc1nnc(NC(=O)Nc2cccc(C(F)(F)F)c2)s1 | 21.3 | i | 105.5 | 1.1 | 9.0 | -32.7
CC(=O)NC1=NC(=O)/C(=C/c2cc(C)n(-c3cccc(C(=O)O)c3)c2C)S1 | 49.3* | i | · | -21.1 | -5.6 | -2.0
CC(C)CCNC(=O)CN1N=C(c2ccc(Cl)cc2)CCC1=O | -2.5 | i | 104.6 | 1.1 | 17.2 | 0.4
Cc1cnc(NC(=O)CSc2nnc(Cc3ccccc3)o2)s1 | 5.8 | i | · | 2.4 | 0.2 | -6.0
Cc1cccc(OCc2nnc(SCC(=O)Nc3ccc(C)c(C)c3)o2)c1 | 0.4 | i | 65.5* | -1.1 | 0.3 | -10.9
O=C(CN1CC(=O)Oc2ccccc21)OCC(=O)c1ccc(F)cc1 | 5.5 | i | 100.2 | 4.2 | 2.9 | -4.3
CC1(C)CC=CC(COC(=O)c2ccccc2C(=O)O)C1 (centres undefined) | 1.8 | i | 104.1 | 1.3 | 14.3 | -4.6
CC(=O)Nc1nnc(Cc2c[nH]c3ccccc23)s1 | -2.3 | · | 92.6 | -3.2 | -2.9 | 1.8
COc1ccc(NC(=S)NNc2ccc([N+](=O)[O-])cc2S(=O)(=O)Nc2ccc(C)cc2C)cc1 | 16.2 | i | 102.1 | 42.1* | -0.5 | -26.5
CCOc1ccc(OCC(=O)Nc2ccc(OC)cc2[N+](=O)[O-])cc1 | -0.1 | i | 103.5 | -3.5 | -0.8 | 0.9
Cc1cccc(OCC(O)Cn2c(N3CCCCC3)nc3c2c(=O)n(C)c(=O)n3C)c1 (centres undefined) | 5.1 | i | 111.4 | 3.0 | 6.7 | 17.4

Compound activity from PubChem BioAssay.
